# Results of several laboratories.
# Lines come from different studies, so protocols differ.
# Target: Lymphokine-activated killer T-cell-originated protein kinase (PBK, Homo sapiens, UniProt Q96KB5)
# One construct used (Q96KB5 1-322): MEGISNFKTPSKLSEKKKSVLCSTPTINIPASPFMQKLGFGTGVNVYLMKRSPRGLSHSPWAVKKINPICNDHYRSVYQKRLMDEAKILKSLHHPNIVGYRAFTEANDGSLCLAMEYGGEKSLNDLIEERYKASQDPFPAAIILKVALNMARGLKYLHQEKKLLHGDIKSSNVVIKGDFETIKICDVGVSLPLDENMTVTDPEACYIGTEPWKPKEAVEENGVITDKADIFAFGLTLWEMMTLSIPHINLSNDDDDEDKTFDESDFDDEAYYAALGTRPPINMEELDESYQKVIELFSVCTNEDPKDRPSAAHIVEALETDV
SMILES,observed,action,method,concentration,quantity,value
CC(C)(O)[C@H]1CC[C@H](Nc2ccc3ncc(-c4cccc(C(F)(F)F)c4)n3n2)CC1,enzyme activity,inhibitor,,1 µM,remaining activity,87.2%
CC(C)(C)c1nc(-c2cccc(NS(=O)(=O)c3c(F)cccc3F)c2F)c(-c2ccnc(N)n2)s1,enzyme activity,inhibitor,radiometric,1 µM,remaining activity,99%
O=C(Nc1cnn(-c2csc(C(=O)NC3COC3)c2)c1)Nc1c(F)cccc1Cl,enzyme activity,inhibitor,,5 µM,remaining activity,98.2%
Cn1c2c(c3ccccc31)C(C#N)C(C)(C)NC2=O (centres unmarked),thermal stability,,DSF,10 µM,ΔTm,-0.8 °C
O=C1Nc2ccc(Cl)cc2C1=Cc1cc(Cl)c(O)c(Cl)c1,cell-free assay,,,0.5 µM,remaining signal,86.1%
CC/C(=N\NC(=O)NCc1cccc(O)c1)c1ccc(O)c(C)c1O,enzyme activity,inhibitor,,0.1 µM,inhibition,-7.3%
CCN1CCC2(CC1)NC(=O)c1c(c3ccc(Cl)c(Cl)c3n1C)C2C#N (racemic),thermal stability,,DSF,10 µM,ΔTm,-0.3 °C
N#CCCc1ccc2c(c1)-c1[nH]c3ccc([N+](=O)[O-])cc3c1CC(=O)N2,cell-free assay,,,0.5 µM,remaining signal,95.4%
Cn1c2c(Cl)c(Cl)ccc2c2cc(N)[nH]c(=O)c21,thermal stability,,DSF,10 µM,ΔTm,0.6 °C
Cc1sc(C(=O)NC2COC2)cc1-n1cc(NC(=O)Nc2c(F)cccc2Cl)cn1,enzyme activity,inhibitor,,10 µM,remaining activity,88.5%
CC(C)(C)c1nc2c(s1)c1nc(N)ncc1c1ccc(NS(=O)(=O)c3c(F)cccc3F)c(F)c12,enzyme activity,inhibitor,radiometric,1 µM,remaining activity,92%
